Test results reported in ChEMBL document CHEMBL3414459, “Phenolic thio- and selenosemicarbazones as multi-target drugs” (Eur J Med Chem, 2015).
Activity calls are given as the source filed them. No cut-off for these calls is given here.

Experiments:
[1] = Inhibition of baker's yeast alpha-glucosidase using p-nitrophenyl-alpha-D-glucopyranoside substrate assessed as reduction in p-nitrophenolate formation
Method in brief: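 Run in 0.1 M phosphate buffer, pH 6.8, with 5% (v/v) DMSO. […] Enzyme started the reaction at 25 °C, and p-nitrophenolate was followed at 400 nm. Percent inhibition came from rates with and without inhibitor. Where inhibition exceeded 50%, Ki and mode were derived by Lineweaver–Burk, using substrate 0.25–4.0 Km and 2–3 fixed inhibitor concentrations.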

[2] = Inhibition of baker's yeast alpha-glucosidase using p-nitrophenyl-alpha-D-glucopyranoside substrate assessed as reduction in p-nitrophenolate formation at 500 uM; settings: Saccharomyces bayanus
Method in brief: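 α-Glucosidase in 0.1 M phosphate buffer pH 6.8 with p-nitrophenyl-α-D-glucopyranoside at K_M (250 µM; K_M 0.25 mM). Inhibitor at 500 µM final or DMSO, DMSO 5% v/v.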

[3] = Antiproliferative activity against human HBL100 cells after 48 hrs by sulforhodamine B assay; type: functional; settings: HBL-100, 48 h
Method in brief: (§1)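 Exponentially growing cells trypsinized into penicillin/streptomycin medium, >97% viable by trypan blue. Seeded per well: 10,000 (A549, HBL-100, HeLa, SW1573), 15,000 (T-47D), 20,000 (WiDr). Treatment began day 1, DMSO stocks 40 mM, 0.25% DMSO as control, triplicate, 48 h. Cells fixed with cold TCA 60 min at 4 °C, SRB stained, OD492 read, medium background subtracted.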

[4] = Antioxidant activity assessed as H2O2 scavenging activity at 100 uM incubated for 20 mins by phenol red based assay; type: physicochemical
Method in brief: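 Compound at 100 µM final, or DMSO control, in 0.1 M phosphate buffer pH 7.4 with H2O2 and 0.1 M NaCl, incubated in the dark at 37 °C for 20 min. Phenol red (0.2 mg/mL) and horseradish peroxidase (0.1 mg/mL) added, 15 min at 37 °C. NaOH added, 10 min at rt, A610 read. % reduction = (A_control − A_sample)/A_control × 100.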

A549 = test: Antiproliferative activity against human A549 cells after 48 hrs by sulforhodamine B assay; type: functional; settings: A549, 48 h; method in brief: as §1
[5] = Inhibition of baker's yeast alpha-glucosidase using p-nitrophenyl-alpha-D-glucopyranoside substrate assessed as inhibition constant for enzyme-compound binding by measuring reduction in p-nitrophenolate formation; parameters: species or system Saccharomyces cerevisiae
Method in brief: (§2)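 Same α-glucosidase conditions: pH 6.8 phosphate buffer, 25 °C, A400 for p-nitrophenolate, 5% DMSO. Done for inhibitors exceeding 50% inhibition at 500 µM. Rates measured at 5 substrate concentrations from 0.25 to 4.0 K_m, each at a fixed inhibitor concentration, using 2–3 inhibitor concentrations. Lineweaver–Burk double reciprocal plots gave the inhibition mode and constants K_ia (E) and K_ib (ES).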

WiDr = test: Antiproliferative activity against human WiDr cells after 48 hrs by sulforhodamine B assay; type: functional; method in brief: as §1
[6] = Potency index, ratio of IC50 for hydroxytyrosol to IC50 for test compound for antioxidant activity assessed as DPPH free radical scavenging activity incubated for 30 mins
[7] = Inhibition of baker's yeast alpha-glucosidase using p-nitrophenyl-alpha-D-glucopyranoside substrate assessed as inhibition constant for enzyme-substrate-compound binding by measuring reduction in p-nitrophenolate formation; method in brief: as §2
[8] = Antioxidant activity assessed as inhibition of the lipid peroxidation at 0.74 mM incubated for 24 hrs by ferric thiocyanate method; type: physicochemical; settings: 740 µM
Method in brief: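 Ferric thiocyanate method at 0.74 mM. 10.0 mM DMSO stock combined with methanolic linoleic acid in 0.2 M phosphate buffer pH 7.0. AAPH added, then 24 h at 50 °C in the dark; DMSO served as control. An aliquot was diluted in H2O–DMSO with NH4SCN and FeCl2 in HCl. After 3 min at rt, A546 read. % inhibition relative to control.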

HeLa = test: Antiproliferative activity against human HeLa cells after 48 hrs by sulforhodamine B assay; type: functional; method in brief: as §1
[9] = Antioxidant activity assessed as DPPH free radical scavenging activity incubated for 30 mins; type: physicochemical
Method in brief: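 DPPH in HPLC-grade solvent mixed with compound in DMSO at 7 concentrations, or with DMSO alone as control. Kept in the dark at rt for 30 min, then A515 read against a blank. % DPPH remaining = A_sample/A_control × 100, plotted against concentration; EC50 taken from the straight line. Triplicate.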

SW1573 = test: Antiproliferative activity against human SW1573 cells after 48 hrs by sulforhodamine B assay; type: functional; settings: SW1573, 48 h; method in brief: as §1
[10] = Mixed inhibition of baker's yeast alpha-glucosidase using p-nitrophenyl-alpha-D-glucopyranoside substrate assessed as reduction in p-nitrophenolate formation by Lineweaver-Burk plot; settings: Saccharomyces bayanus; method in brief: as §2
T47D = test: Antiproliferative activity against human T47D cells after 48 hrs by sulforhodamine B assay; type: functional; method in brief: as §1
[11] = Pro-oxidant activity assessed as hydroxyl radical generation through deoxyribose degradation by measuring change in absorbance at 0.83 mM by TBARS based spectrophotometry; type: ADME; settings: 830 µM
Method in brief: (§3)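 Modified Halliwell deoxyribose assay with the compound at the stated concentration in 0.1 M phosphate buffer pH 7.4, with 2-deoxyribose, H2O2, and FeCl3 premixed with EDTA. Heated 1 h at 37 °C, then TBA in NaOH and trichloroacetic acid added and heated 15 min at 100 °C. Cooled, A532 read; DMSO as control. Repeated without deoxyribose to account for TBARS interference.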

Saccharomyces bayanus [12] = test: Non-competitive inhibition of baker's yeast alpha-glucosidase using p-nitrophenyl-alpha-D-glucopyranoside substrate assessed as reduction in p-nitrophenolate formation by Lineweaver-Burk plot; method in brief: as §2
[13] = Pro-oxidant activity assessed as hydroxyl radical generation through deoxyribose degradation by measuring change in absorbance at 0.42 mM by TBARS based spectrophotometry; type: ADME; settings: 420 µM; method in brief: as §3
[14] = Pro-oxidant activity assessed as hydroxyl radical generation through deoxyribose degradation by measuring change in absorbance at 0.17 mM by TBARS based spectrophotometry; type: ADME; settings: 170 µM; method in brief: as §3
[15] = Pro-oxidant activity assessed as hydroxyl radical generation through deoxyribose degradation by measuring change in absorbance at 0.083 mM by TBARS based spectrophotometry; type: ADME; settings: 83 µM; method in brief: as §3
Saccharomyces bayanus [16] = test: Potency index, ratio of Ki for acarbose to Ki for compound against baker's yeast alpha-glucosidase using p-nitrophenyl-alpha-D-glucopyranoside substrate assessed as reduction in p-nitrophenolate formation
Saccharomyces bayanus [17] = test: Un-competitive inhibition of baker's yeast alpha-glucosidase using p-nitrophenyl-alpha-D-glucopyranoside substrate assessed as reduction in p-nitrophenolate formation by Lineweaver-Burk plot; method in brief: as §2

Row | Compound | inhibition [2] [%] | GI50 [3] [µM] | inhibition (INH) [4] | GI50 (A549) [µM] | Ki [5] [µM] | GI50 (WiDr) [µM] | Ratio IC50 [6] | Ki [7] [µM] | inhibition (INH) [8] [%] | GI50 (HeLa) [µM] | EC50 [9] [µM] | GI50 (SW1573) [µM] | inhibition [10] | GI50 (T47D) [µM] | Activity [11] | inhibition (Saccharomyces bayanus [12]) | also measured
1 | C[C@H]1O[C@H](O[C@H]2[C@H](O)[C@@H](O)[C@@H](O[C@H]3[C@H](O)[C@@H](O)C(O)O[C@@H]3CO)O[C@@H]2CO)[C@H](O)[C@@H](O)[C@@H]1N[C@H]1C=C(CO)[C@@H](O)[C@H](O)[C@H]1O (some centres undefined) [ACARBOSE] | – | – | – | – | – | – | – | – | – | – | – | – | – | – | – | – | Ki [1]: 77.9 µM
2 | Oc1cc(O)c(/C=N/NC(=[Se])Nc2cccc3ccccc23)cc1O | 95 | 4 | 4.5% | 1.7 | 33 | 5.2 | < 3 | 76.8 | 43 | 3 | 10.7 | 5 | Active | 3.5 | – | – | –
3 | Oc1cc(/C=N/NC(=S)Nc2ccccc2)cc(O)c1O | 70 | 71 | 80% | 9.3 | 297 | > 100 | < 3 | 86.2 | 59.9 | 32 | 7 | 49 | Active | 61 | – | – | –
4 | Oc1ccc(/C=N/NC(=[Se])Nc2ccccc2)cc1 | 62 | 13 | 72.5% | 1.4 | 336 | 16 | – | – | 31 | 3.7 | 27.8 | 19 | – | 7.2 | 0.087 | Active | –
5 | Oc1ccc(/C=N/NC(=[Se])Nc2ccccc2)cc1O | 81 | 3.8 | 69% | 2.6 | 201 | 3.2 | < 3 | – | 66.5 | 3.3 | 8.77 | 5.8 | – | 3.7 | 0.097 | Active | –
6 | Oc1ccc(/C=N/NC(=[Se])Nc2cccc3ccccc23)cc1O | 95 | 2.6 | 46.3% | 1.1 | 57.8 | 2.8 | – | 69.8 | 72 | 2.2 | 18.2 | 3.2 | Active | 2.5 | 0.079 | – | Activity [13]: 0.041; Activity [14]: 0.037; Activity [15]: 0.097
7 | Oc1cc(/C=N/NC(=[Se])Nc2ccccc2)cc(O)c1O | 95 | 2 | 64% | 1.5 | 30.3 | 3.7 | < 3 | 78.4 | 65.7 | 2.1 | 4.87 | 3.9 | Active | 2.9 | – | – | –
8 | Oc1cc(O)c(/C=N/NC(=S)Nc2ccccc2)cc1O | 100 | 29 | Not Active | 1.2 | 9.6 | 30 | – | – | 56.8 | 19 | 13.9 | 30 | – | 10 | 0.067 | Active | Ratio Ki (Saccharomyces bayanus [16]): 8
9 | Oc1ccc(/C=N/NC(=S)Nc2ccccc2)cc1 | 52 | 43 | 79.5% | 34 | – | 61 | – | 213 | 5.5 | 42 | 90.1 | 35 | – | 88 | 0.094 | – | inhibition (Saccharomyces bayanus [17]): Active
